From ChEMBL document CHEMBL1133408, “5-Arylamino-2-methyl-4,7-dioxobenzothiazoles as inhibitors of cyclin-dependent kinase 4 and cytotoxic agents” (Bioorg Med Chem Lett, 2000)
In brackets after ≈: the same amount, converted by molar mass.

What was measured:
A549 = experiment: Inhibition of A549 cancer cell proliferation; assay type: functional, cell-based; conditions: Homo sapiens
Method in brief: (§1)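 Cytotoxicity measured by sulforhodamine B (SRB) assay following NCI protocols. Human tumour cell lines: A 549 (non-small cell lung, from NCI), Col 1 (human colon carcinoma, from University of Illinois at Chicago surgical oncology), HL-60 (myeloid leukaemia, from ATCC) and HepG2 (hepatocarcinoma, from ATCC).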

[1] = molecular target: Cyclin-dependent kinase 2 (Homo sapiens, UniProt P24941); experiment: Inhibition of Cyclin-dependent kinase 2 (CDK2/cyclin A)
COLO1 = experiment: Inhibition of Col1 cancer cell proliferation; assay type: functional, cell-based, Homo sapiens; method in brief: as §1
[2] = molecular target: Cyclin-dependent kinase 4 (Homo sapiens, UniProt P11802); experiment: Inhibition of Cyclin-dependent kinase 4 (CDK4/cyclin Dl)
HL-60 = experiment: Inhibition of HL60 cancer cell proliferation; assay type: functional, cell-based, Homo sapiens; method in brief: as §1
HepG2 = experiment: Inhibition of HepG2 cancer cell proliferation; assay type: functional, cell-based; conditions: Homo sapiens; method in brief: as §1
[3] = Homo sapiens, COLO1, read-out: IC50
[4] = Homo sapiens, HL-60, read-out: IC50

Cyclin-dependent kinase 4, sequence (P11802 whole entry): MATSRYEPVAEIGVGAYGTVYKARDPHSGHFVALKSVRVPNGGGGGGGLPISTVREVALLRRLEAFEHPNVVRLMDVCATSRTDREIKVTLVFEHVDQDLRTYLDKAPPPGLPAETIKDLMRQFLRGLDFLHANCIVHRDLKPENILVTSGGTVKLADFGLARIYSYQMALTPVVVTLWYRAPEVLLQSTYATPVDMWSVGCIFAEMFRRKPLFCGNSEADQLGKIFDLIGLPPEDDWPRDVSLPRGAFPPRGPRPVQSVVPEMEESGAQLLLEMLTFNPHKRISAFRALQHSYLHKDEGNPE

Row | Compound | IC50 (A549) | IC50 [1] | IC50 (COLO1; [3]) | IC50 [2] | IC50 (HL-60; [4]) | IC50 (HepG2) | IC50 (COLO1; colo1) | IC50 (HL-60; hl-60)
1 | Cn1cnc2c(NCc3ccccc3)nc(NCCO)nc21 [OLOMOUCINE] | 57 µg/mL (≈ 191 µM) | – | 87 µg/mL (≈ 292 µM) | – | 50 µg/mL (≈ 168 µM) | – | – | –
2 | CISPLATIN | – | – | – | – | – | – | 1.38 µg/mL | 0.7 µg/mL
3 | Cc1nc2c(s1)C(=O)C=C(Nc1ccc(O)cc1)C2=O | 0.7 µg/mL (≈ 2.44 µM) | > 200 µM | 1.85 µg/mL (≈ 6.46 µM) | 6.7 µM | 0.26 µg/mL (≈ 0.908 µM) | 1.36 µg/mL (≈ 4.75 µM) | – | –
4 | Cc1ccc(NC2=CC(=O)c3sc(C)nc3C2=O)cc1 | 0.61 µg/mL (≈ 2.15 µM) | > 200 µM | 1.08 µg/mL (≈ 3.8 µM) | 6 µM | 0.3 µg/mL (≈ 1.06 µM) | – | – | –
5 | CCOc1ccc(NC2=CC(=O)c3sc(C)nc3C2=O)cc1 | 1.76 µg/mL (≈ 5.6 µM) | > 200 µM | 2.09 µg/mL (≈ 6.65 µM) | 20 µM | 0.29 µg/mL (≈ 0.922 µM) | 1.53 µg/mL (≈ 4.87 µM) | – | –

Other lines, results leading:

Row | IC50 (A549) | IC50 [1] | IC50 (COLO1; [3]) | IC50 [2] | IC50 (HL-60; [4]) | IC50 (HepG2) | IC50 (COLO1; colo1) | IC50 (HL-60; hl-60) | Compound
6 | 0.64 µg/mL (≈ 2.37 µM) | > 200 µM | 1.93 µg/mL (≈ 7.14 µM) | 6 µM | 0.28 µg/mL (≈ 1.04 µM) | 1.3 µg/mL (≈ 4.81 µM) | – | – | Cc1nc2c(s1)C(=O)C=C(Nc1ccccc1)C2=O
7 | 1.69 µg/mL (≈ 5.86 µM) | > 200 µM | 1.94 µg/mL (≈ 6.73 µM) | 6.3 µM | 0.23 µg/mL (≈ 0.798 µM) | 1.51 µg/mL (≈ 5.24 µM) | – | – | Cc1nc2c(s1)C(=O)C=C(Nc1ccc(F)cc1)C2=O
8 | 3.6 µg/mL (≈ 11.8 µM) | > 200 µM | 20 µg/mL (≈ 65.6 µM) | 7 µM | 0.33 µg/mL (≈ 1.08 µM) | 3.23 µg/mL (≈ 10.6 µM) | – | – | Cc1nc2c(s1)C(=O)C=C(Nc1ccc(Cl)cc1)C2=O
9 | 1.65 µg/mL (≈ 5.49 µM) | > 200 µM | 2.01 µg/mL (≈ 6.69 µM) | 5.6 µM | 0.27 µg/mL (≈ 0.899 µM) | 1.39 µg/mL (≈ 4.63 µM) | – | – | COc1ccc(NC2=CC(=O)c3sc(C)nc3C2=O)cc1
10 | 3.6 µg/mL (≈ 10.3 µM) | > 200 µM | 6.57 µg/mL (≈ 18.8 µM) | 6.7 µM | 0.28 µg/mL (≈ 0.802 µM) | 2.78 µg/mL (≈ 7.96 µM) | – | – | Cc1nc2c(s1)C(=O)C=C(Nc1ccc(Br)cc1)C2=O
11 | 2.08 µg/mL (≈ 5.25 µM) | > 200 µM | 2.08 µg/mL (≈ 5.25 µM) | 3 µM | 0.24 µg/mL (≈ 0.606 µM) | 1.95 µg/mL (≈ 4.92 µM) | – | – | Cc1nc2c(s1)C(=O)C=C(Nc1ccc(I)cc1)C2=O
